This is a sample that favours compounds with a hit; in the whole collection about 1.8% have one here.
M4 antag: human M4 muscarinic receptor antagonists, primary screen, CHO cells, Fluo-8 calcium fluorescence; 0.73% of 360,000 active; inhibition, % at 3 µM; CHO-hM4 cells, ACh EC80; Muscarinic acetylcholine receptor M4 (Homo sapiens), P08173;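 active = inhibition above its plate's cutoff, the mean inhibition of sample wells plus 3 SD, cut at about 27% in these data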;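 note: 0% = acetylcholine EC80 with DMSO and 100% = DMSO without agonist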
M5 antag: human M5 muscarinic receptor antagonists, primary screen, CHO cells, Fluo-8 calcium fluorescence | CHO-hM5 cells, ACh EC80 | inhibition, % at 3 µM | 0.59% of 360,000 active;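 active = inhibition above a per-plate cutoff, the mean of that plate's test compounds plus 3 SD, cut at about 27% in these data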;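 note: 0% = acetylcholine EC80 with DMSO and 100% = DMSO without agonist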
Target sequence (P08912 whole entry, looked up): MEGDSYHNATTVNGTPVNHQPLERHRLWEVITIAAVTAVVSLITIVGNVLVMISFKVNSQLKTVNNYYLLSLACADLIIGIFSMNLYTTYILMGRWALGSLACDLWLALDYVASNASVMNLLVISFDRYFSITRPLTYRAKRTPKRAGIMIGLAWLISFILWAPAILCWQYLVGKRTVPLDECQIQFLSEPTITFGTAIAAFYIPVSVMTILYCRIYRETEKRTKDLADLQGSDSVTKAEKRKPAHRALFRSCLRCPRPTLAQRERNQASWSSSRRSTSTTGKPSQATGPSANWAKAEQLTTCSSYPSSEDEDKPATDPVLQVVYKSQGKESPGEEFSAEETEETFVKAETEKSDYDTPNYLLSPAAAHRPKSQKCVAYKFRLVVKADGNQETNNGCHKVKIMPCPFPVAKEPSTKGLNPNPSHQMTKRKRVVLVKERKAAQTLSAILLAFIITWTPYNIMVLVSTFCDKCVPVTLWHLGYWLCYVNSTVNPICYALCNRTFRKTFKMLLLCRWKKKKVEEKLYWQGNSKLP
CHRM5 agonist: human M5 muscarinic receptor agonists, primary screen, CHO-K1 cells, Fluo-8 calcium fluorescence. activation, % at 3 µM. 0.19% of 360,000 active. Muscarinic acetylcholine receptor M5 (Homo sapiens), P08912. CHO-K1 hM5 cells; 0% DMSO wells, 100% maximal acetylcholine response;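 active = activation above the run's mean over test compounds plus 3 SD, cut at about 23% in these data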;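 note: signal is peak over basal fluorescence ratio across the kinetic read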
CHRM4 agonist: human M4 muscarinic receptor agonists, primary screen, CHO-K1 cells, Fluo-8 calcium fluorescence; 0.14% of 360,000 active; activation, % at 3 µM; CHO-K1 hM4/Gqi5; vehicle 0%, full acetylcholine response 100%; Muscarinic acetylcholine receptor M4 (Homo sapiens), P08173; AID 624127, 2012;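 active = activation above the run mean over all test wells plus 3 SD, cut at about 32% in these data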;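 note: peak over basal fluorescence ratio per well then scaled between controls; 0% = DMSO wells and 100% = acetylcholine at EC100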
CHRM4 PAM: human M4 muscarinic receptor positive allosteric modulators, primary screen, CHO-K1 cells, Fluo-8 calcium fluorescence. Muscarinic acetylcholine receptor M4 (Homo sapiens), P08173. CHO-K1 hM4/Gqi5, ACh EC20; 0% = ACh EC20, 100% = maximal ACh. activation, % at 3 µM. 0.4% of 360,000 active. AID 624126, 2012;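 active = activation above its plate's cutoff, the mean activation of sample wells plus 3 SD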
CHRM5 PAM: human M5 muscarinic receptor positive allosteric modulators, primary screen, CHO-K1 cells, Fluo-8 calcium fluorescence; Muscarinic acetylcholine receptor M5 (Homo sapiens), P08912; CHO-K1 hM5, ACh EC20 PAM; 0% = ACh EC20, 100% = ACh EC100; activation, % at 3 µM; 0.3% of 360,000 active;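 active = activation above the run cutoff, the mean activation of all test compounds plus 3 SD, cut at about 18% in these data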
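Replicates: One well per compound, no replicates | System: Human M5 receptor in CHO-K1 cells | Benchmarks: Low control EC20 acetylcholine (0%), high control EC100 acetylcholine (100%) | Probe or stimulus: Acetylcholine, EC20 level | Times: Fluo-8 loading 80 min at 37 °C plus 30 min room temperature | Signal: Intracellular calcium via Fluo-8 fluorescence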
* marks the source's active call; other numbers are inactive results; ! = not confirmed by another sample.

SMILES	M4 antag	M5 antag	CHRM5 agonist	CHRM4 agonist	CHRM4 PAM	CHRM5 PAM
c1cc2c(cc1N1CCCCC1)C1CC2CCN1 (stereo not drawn)	-7	0	-3	0	1	0
Cc1ccc(S(=O)(=O)N[C@@H](CCCCN)C(=O)CCl)cc1	-7	-8	39*	1	-2	-16
O=[N+]([O-])c1cc(O)c(O)c([N+](=O)[O-])c1	5	8	0	1	0	-4
CC1OC(C[N+](C)(C)C)CC1O (stereo not drawn)	30*	95*	102*	71*	-19	-13
c1ccc(CN2COC3CCCCCC32)cc1 (stereo not drawn)	1	1	1	1	0	-7
CCc1ccc(N2C(=O)NC(=O)/C(=C\c3cc(C)n(-c4cc(C(=O)O)cc(C(=O)O)c4)c3C)C2=O)cc1	-14	-3	-1	2	18*	6
O=C(COC(=O)Cc1ccccc1)Nc1nnc(-c2ccccc2)o1	2	5	5	0	14	3
O=C1NC(=O)N(CCC2=CCCCC2)C(=O)/C1=C/c1cccs1	4	7	2	0	-3	5
CC[C@H](C)[C@@H]1NC(=O)CNC(=O)c2csc(n2)[C@H](C(C)(C)O)OC(=O)C(C)(C)[C@H](CCCC(C)(Cl)Cl)OC(=O)c2csc1n2	-12	3	-1	4	6	6
CC1=C(O)C(=O)C=C2C1=CC=C1C2(C)CCC2(C)C3CC(C)(C(=O)O)CCC3(C)CCC12C (stereo not drawn)	91*	37*	4	11	-11	-23
CS(=O)(=O)c1ccc(C2=C(CNC(=O)c3nccs3)[C@H]3CC[C@@H](C2)N3CCOc2ccccc2)cc1	49*	13	-3	2	-14	-13
COc1ccc(OC)c([C@@H](O)[C@H](C)NC(C)(C)C)c1	51*	24	-1	0	-15	-19
CC(C)n1c(O)c(C2c3cc(Cl)ccc3Oc3[nH]c(=O)n(C(C)C)c(=O)c32)c(=O)[nH]c1=O (stereo not drawn)	-13	2	-1	0	7	6
CC(C)C(=O)c1cn(Cc2ccccc2C#N)c2ccccc12	-1	2	-4	0	0	4
CCOC(=O)/C(CCCN(CC)CC)=N\O	34*	35*	-11	0	-19	-16
CCOC(C(=O)OCCC[N+](C)(CC)CC)(c1ccccc1)c1ccccc1	21	55*	-6	1	-14	-22
C[N+]1(C)[C@@H]2CC[C@H]1CC(OC(=O)C(CO)c1ccccc1)C2 (stereo partly drawn)	99*	99*	-2	1	-18	-18
CN1CCN(CCOC2c3ccccc3CSc3ccc(Cl)cc32)CC1 (stereo not drawn)	83*	54*	-2	11	-43	-17
OCC(Cl)CCl (stereo not drawn)	-3	-2	0	3	15	1
O=C(Nc1cccnc1)c1c(O)c2c(n(Cc3ccccc3)c1=O)CCCC2	1	-5	-3	0	0	1
Cc1ccccc1-[n+]1c(-c2ccccc2)cc(-c2ccccc2)cc1-c1ccccc1	78*	42*	-9	8	-15	-40
CCOC(=O)C1(CCc2ccccc2)CCN(C(C)CSC)CC1 (stereo not drawn)	13	12	-20	1	-5	-12
C=CCn1c(O)c(/C=N/N2CCCCC2)c(=O)[nH]c1=O	-5	-13	15	0	7	3
COC(=O)C(O)(c1ccc(NC(=S)NC(=O)c2ccc(Cl)cc2Cl)c(C)c1)C(F)(F)F (stereo not drawn)	11	27*	11	22	-19	-14
COC(=O)C1=C(c2cccc(OC)c2OC)C[C@@H]2CC[C@H]1N2C(=O)NCc1ccc(C(F)(F)F)cc1	5	14	-7	2	2	-7
SMILES	M4 antag	M5 antag	CHRM5 agonist	CHRM4 agonist	CHRM4 PAM	CHRM5 PAM
CC(C)(C)n1nnnc1C(CCc1ccccc1)N1CCC2(CC1)C(=O)NCN2c1ccccc1 (stereo not drawn)	-4	0	7	6	-4	-2
CCOC(=O)c1ccc(NC(=O)N2CC3CC(C2)c2cccc(=O)n2C3)cc1 (stereo not drawn)	3	5	-2	1	-3	2
Cc1ccc(-c2cc(-c3ccccc3)cc(-c3ccccc3)[n+]2-c2ccc(C(=O)O)cc2)cc1	17	4	1	2	25*	-1
Cn1cc(C(=O)N2CCOCC2)c2ccccc21	-1	12	1	1	9	-4
COC(=O)C1=C(c2cccc(OCc3ccccc3)c2)C[C@@H]2CC[C@H]1N2C(=O)NCc1ccc(F)cc1	16	27*	-13	2	-13	-31
N#Cc1ccc(CN2Cc3ccccc3-n3nncc3C2)cc1	-14	-4	-1	1	1	5
O=C(CCCN1CCC(n2c(=O)[nH]c3ccccc32)CC1)c1ccc(F)cc1	27*	10	1	5	-17	-14
CCN(CC)C(=O)c1ccc(NC(=O)c2c(C)noc2C)cc1	-3	1	-1	2	8	11
O=C1NC(=O)C(=Cc2ccc(N3CCN(C(=O)c4ccccc4)CC3)c([N+](=O)[O-])c2)C(=O)N1	48*	2	5	41*	54*	-2
COC(=O)[C@@]1(Sc2ccc(C)cc2)CC(=O)N(P(=O)(OC)OC)[C@@H]1c1ccccc1	0	4	3	1	3	-3
CN1CCC(OC(=O)Cc2ccccc2)CC1	8	20	-10	0	-14	-19
CC(=O)c1cn(Cc2ccccc2C#N)c2ccccc12	29*	37*	8	22	-22	-31
CCCCCCC[n+]1ccc(-c2cc[n+](CCCCCCC)cc2)cc1	4	-3	-7	0	-7	-6
CC1OC(OC2CC(O)C3(CO)C4C(O)CC5(C)C(C6=CC(=O)OC6)CCC5(O)C4CCC3(O)C2)C(O)C(O)C1O (stereo not drawn)	-7	-2	3	0	9	1

Assay outcomes from PubChem.
